Calls of active or inactive are those of the source. The calls are words filed in the database; no cut-off is given here.
Key:
HeLa [1] = assay: Antiproliferative activity against BRCA1 deficient human HeLa cells; format: functional
In short: (§1)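 Antiproliferation in HeLa cells, BRCA1-deficient and BRCA wild-type lines. Read-out is CC50 in nM. Values are means of at least two experiments.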

HeLa [2] = assay: Antiproliferative activity against BRCA1 expressing human HeLa cells; format: functional; in short: as §1
[3] = biological target: Poly [ADP-ribose] polymerase 1 (Homo sapiens, UniProt P09874)
[4] = Intrinsic clearance in human liver microsomes; format: ADME, Microsome
[5] = Intrinsic clearance in rat liver microsomes; format: ADME, Microsome
[6] = Volume of distribution at steady state in rat; format: ADME, organism-based; settings: in vivo, read-out: Vdss
[7] = Half life in rat; format: ADME, organism-based; settings: in vivo
[8] = Drug excretion in iv dosed rat urine after 24 hrs; format: ADME, organism-based; settings: read-out: Activity
[9] = Clearance in rat; format: ADME, organism-based; settings: in vivo
HeLa [10] = assay: Antiproliferative activity against BRCA1 deficient human HeLa cells at 5 uM; format: functional, cell-based
HeLa [11] = assay: Selectivity for BRCA1 deficient human HeLa cells over BRCA1 expressing HeLa cells; format: functional
[12] = Oral bioavailability in rat; format: ADME, organism-based; settings: in vivo
CYP3A4 = CYP3A4 (Homo sapiens, UniProt P08684); assay: Inhibition of CYP3A4 at 10 uM; format: ADME
CYP2D6 = CYP2D6 (Homo sapiens, UniProt P10635); assay: Inhibition of CYP2D6 at 10 uM; format: ADME
[13] = biological target: Voltage-gated inwardly rectifying potassium channel KCNH2 (Homo sapiens, UniProt Q12809); assay: Inhibition of human ERG
[14] = Drug excretion in iv dosed rat bile after 72 hrs; format: ADME, organism-based; settings: read-out: Activity
[15] = Drug excretion in iv dosed rat urine after 72 hrs; format: ADME, organism-based; settings: read-out: Activity
[16] = Induction of CYP450 at 10 uM relative to refampicin; format: ADME

Poly [ADP-ribose] polymerase 1, sequence (P09874 whole entry): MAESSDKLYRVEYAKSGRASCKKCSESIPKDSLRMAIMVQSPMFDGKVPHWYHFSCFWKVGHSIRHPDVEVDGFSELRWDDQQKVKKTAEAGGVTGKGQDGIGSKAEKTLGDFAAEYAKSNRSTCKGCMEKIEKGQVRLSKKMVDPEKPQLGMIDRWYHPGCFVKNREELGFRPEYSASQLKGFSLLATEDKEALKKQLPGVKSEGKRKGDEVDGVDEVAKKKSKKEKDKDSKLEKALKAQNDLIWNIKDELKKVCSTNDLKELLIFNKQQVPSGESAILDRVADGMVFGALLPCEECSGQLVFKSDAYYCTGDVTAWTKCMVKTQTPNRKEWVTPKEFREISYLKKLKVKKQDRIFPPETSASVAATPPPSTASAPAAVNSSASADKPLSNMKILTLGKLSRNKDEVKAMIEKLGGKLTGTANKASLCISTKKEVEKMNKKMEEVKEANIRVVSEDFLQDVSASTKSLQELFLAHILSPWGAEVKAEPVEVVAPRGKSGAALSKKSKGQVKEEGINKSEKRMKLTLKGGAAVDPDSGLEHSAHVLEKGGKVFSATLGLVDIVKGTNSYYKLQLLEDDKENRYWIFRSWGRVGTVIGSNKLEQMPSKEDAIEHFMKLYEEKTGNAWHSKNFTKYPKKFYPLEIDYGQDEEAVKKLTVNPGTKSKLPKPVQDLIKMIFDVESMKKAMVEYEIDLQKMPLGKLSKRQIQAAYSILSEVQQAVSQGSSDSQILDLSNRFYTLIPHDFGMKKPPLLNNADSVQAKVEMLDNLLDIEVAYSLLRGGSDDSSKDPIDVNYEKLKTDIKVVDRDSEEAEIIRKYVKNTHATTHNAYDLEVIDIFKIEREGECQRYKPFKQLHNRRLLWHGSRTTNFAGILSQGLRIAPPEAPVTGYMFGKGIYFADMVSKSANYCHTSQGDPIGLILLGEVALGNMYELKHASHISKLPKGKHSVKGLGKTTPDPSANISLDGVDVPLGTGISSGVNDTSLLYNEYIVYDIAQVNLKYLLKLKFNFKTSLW
Voltage-gated inwardly rectifying potassium channel KCNH2, sequence (Q12809 whole entry): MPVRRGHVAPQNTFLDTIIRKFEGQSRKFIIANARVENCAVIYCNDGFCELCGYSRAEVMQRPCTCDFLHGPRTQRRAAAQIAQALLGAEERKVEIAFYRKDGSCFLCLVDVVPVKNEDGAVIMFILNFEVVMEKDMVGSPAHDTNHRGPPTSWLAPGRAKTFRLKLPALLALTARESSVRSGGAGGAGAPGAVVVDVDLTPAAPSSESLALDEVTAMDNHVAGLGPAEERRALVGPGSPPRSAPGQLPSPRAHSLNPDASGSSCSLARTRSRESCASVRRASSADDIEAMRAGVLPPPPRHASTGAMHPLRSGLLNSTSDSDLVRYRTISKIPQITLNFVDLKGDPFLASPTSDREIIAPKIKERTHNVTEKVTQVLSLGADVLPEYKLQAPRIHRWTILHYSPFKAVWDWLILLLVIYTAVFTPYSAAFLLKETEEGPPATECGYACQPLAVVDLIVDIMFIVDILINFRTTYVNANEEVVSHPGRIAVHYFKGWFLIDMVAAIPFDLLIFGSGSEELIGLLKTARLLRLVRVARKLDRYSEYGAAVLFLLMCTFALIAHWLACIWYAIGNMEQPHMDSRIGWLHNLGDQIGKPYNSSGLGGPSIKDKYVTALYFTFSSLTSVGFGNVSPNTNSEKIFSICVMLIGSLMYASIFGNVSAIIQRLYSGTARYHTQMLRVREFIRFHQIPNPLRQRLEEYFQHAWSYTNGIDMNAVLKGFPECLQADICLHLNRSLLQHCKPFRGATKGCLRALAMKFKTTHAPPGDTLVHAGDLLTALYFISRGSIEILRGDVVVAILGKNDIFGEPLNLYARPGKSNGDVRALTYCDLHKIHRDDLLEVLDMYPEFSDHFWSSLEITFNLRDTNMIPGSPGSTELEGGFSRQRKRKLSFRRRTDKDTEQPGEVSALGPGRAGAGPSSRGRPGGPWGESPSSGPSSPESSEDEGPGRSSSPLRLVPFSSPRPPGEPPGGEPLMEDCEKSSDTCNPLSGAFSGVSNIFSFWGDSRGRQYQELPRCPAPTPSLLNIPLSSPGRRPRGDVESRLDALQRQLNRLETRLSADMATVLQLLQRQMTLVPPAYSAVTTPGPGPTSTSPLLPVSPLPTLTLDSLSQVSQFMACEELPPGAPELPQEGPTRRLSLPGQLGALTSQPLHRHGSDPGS
CYP3A4, sequence (P08684 whole entry): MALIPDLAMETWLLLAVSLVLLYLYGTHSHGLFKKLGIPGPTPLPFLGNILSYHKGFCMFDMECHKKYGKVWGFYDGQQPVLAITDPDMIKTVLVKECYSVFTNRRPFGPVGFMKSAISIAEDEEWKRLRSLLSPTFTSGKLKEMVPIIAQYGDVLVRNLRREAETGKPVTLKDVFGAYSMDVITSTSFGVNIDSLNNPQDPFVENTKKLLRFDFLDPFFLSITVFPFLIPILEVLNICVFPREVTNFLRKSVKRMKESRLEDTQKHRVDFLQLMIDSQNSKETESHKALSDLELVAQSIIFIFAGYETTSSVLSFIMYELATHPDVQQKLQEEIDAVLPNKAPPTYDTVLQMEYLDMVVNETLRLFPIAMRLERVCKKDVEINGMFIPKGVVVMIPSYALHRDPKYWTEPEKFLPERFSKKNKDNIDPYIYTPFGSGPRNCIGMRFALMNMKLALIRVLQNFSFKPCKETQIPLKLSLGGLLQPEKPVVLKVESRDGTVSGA
CYP2D6, sequence (P10635 whole entry): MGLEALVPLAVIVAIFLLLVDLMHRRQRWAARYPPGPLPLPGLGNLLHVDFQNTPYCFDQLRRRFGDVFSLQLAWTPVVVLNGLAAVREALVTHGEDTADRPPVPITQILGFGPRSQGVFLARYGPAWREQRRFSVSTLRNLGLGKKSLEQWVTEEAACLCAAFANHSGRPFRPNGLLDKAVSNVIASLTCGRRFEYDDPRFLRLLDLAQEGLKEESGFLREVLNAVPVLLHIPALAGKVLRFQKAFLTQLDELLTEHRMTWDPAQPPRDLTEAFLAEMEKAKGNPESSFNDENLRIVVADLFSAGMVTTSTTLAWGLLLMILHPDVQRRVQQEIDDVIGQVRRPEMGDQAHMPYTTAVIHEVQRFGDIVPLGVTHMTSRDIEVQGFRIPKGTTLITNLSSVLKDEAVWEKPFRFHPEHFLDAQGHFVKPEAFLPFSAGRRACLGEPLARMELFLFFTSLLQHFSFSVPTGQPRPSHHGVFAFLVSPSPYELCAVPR

Cc1c(Cc2ccc(F)c(C(=O)N3CCN(C(=O)[C@]4(Cc5ccc(F)cc5)CCCN4)CC3)c2)n[nH]c(=O)c1C
CC50 (HeLa [1]): 15 nM
CC50 (HeLa [2]): 3300 nM
IC50 [3]: 2.5 nM

Cc1c(Cc2ccc(F)c(C(=O)N3CCC4(CCCN4)CC3)c2)n[nH]c(=O)c1C
microsomal CLint [4]: < 1 µL/min/mg
microsomal CLint [5]: < 1 µL/min/mg
Vd [6]: 6.7 L/kg
half-life [7]: 3.7 h
CC50 (HeLa [1]): 49 nM
CC50 (HeLa [2]): > 5000 nM
dose excreted at 24 h [8]: 37%
clearance [9]: 57 mL/min/kg
IC50 [3]: 2.6 nM

Cc1c(Cc2ccc(F)c(C(=O)N3CCN(C(=O)C4(NCC5CC5)CCCC4)CC3)c2)n[nH]c(=O)c1C
CC50 (HeLa [1]): 71 nM
CC50 (HeLa [2]): 2100 nM
IC50 [3]: 2.4 nM

CCN1CCCC12CCN(C(=O)c1cc(Cc3n[nH]c(=O)c(C)c3C)ccc1F)CC2
CC50 (HeLa [1]): 170 nM
CC50 (HeLa [2]): > 5000 nM
IC50 [3]: 9.7 nM

CNC1(C(=O)N2CCN(C(=O)c3cc(Cc4n[nH]c(=O)c(C)c4C)ccc3F)CC2)CC1
CC50 (HeLa [1]): 240 nM
CC50 (HeLa [2]): > 5000 nM

Cc1c(Cc2ccc(F)c(C(=O)N3CCN(C(=O)C4(N(C)C)CC4)CC3)c2)n[nH]c(=O)c1C
CC50 (HeLa [1]): 350 nM
CC50 (HeLa [2]): 7700 nM
IC50 [3]: 5.7 nM

C=CCC1(C(=O)N2CCN(C(=O)c3cc(Cc4n[nH]c(=O)c(C)c4C)ccc3F)CC2)CCCN1 (stereo not given)
CC50 (HeLa [1]): 31 nM
CC50 (HeLa [2]): 19000 nM
IC50 [3]: 1.8 nM

Cc1c(Cc2ccc(F)c(C(=O)N3CCN(C(=O)C4CCNC4)CC3)c2)n[nH]c(=O)c1C (stereo not given)
Activity (HeLa [10]): inactive
CC50 (HeLa [1]): > 5000 nM
CC50 (HeLa [2]): > 5000 nM
IC50 [3]: 3.9 nM

Cc1c(Cc2ccc(F)c(C(=O)N3CCN(C(=O)[C@@]4(C)CCCN4)CC3)c2)n[nH]c(=O)c1C
Ratio (HeLa [11]): 100
CC50 (HeLa [1]): 45 nM
CC50 (HeLa [2]): > 5000 nM
IC50 [3]: 1.3 nM

Cc1c(Cc2ccc(F)c(C(=O)N3CCN(C(=O)[C@@]4(Cc5ccc(F)cc5)CCCN4)CC3)c2)n[nH]c(=O)c1C
CC50 (HeLa [1]): 290 nM
CC50 (HeLa [2]): 15000 nM
IC50 [3]: 4.2 nM

Cc1c(Cc2ccc(F)c(C(=O)N3CCN(C(=O)C4(NCC5CC5)CCC4)CC3)c2)n[nH]c(=O)c1C
CC50 (HeLa [1]): 24 nM
CC50 (HeLa [2]): 450 nM
IC50 [3]: 3.2 nM

CCNC1(C(=O)N2CCN(C(=O)c3cc(Cc4n[nH]c(=O)c(C)c4C)ccc3F)CC2)CCCC1
CC50 (HeLa [1]): 91 nM
CC50 (HeLa [2]): 4000 nM
IC50 [3]: 3.1 nM

Cc1c(Cc2ccc(F)c(C(=O)N3CCC4(CCNC4)CC3)c2)n[nH]c(=O)c1C
CC50 (HeLa [1]): > 5000 nM
CC50 (HeLa [2]): > 5000 nM
IC50 [3]: 4.7 nM

Cc1c(Cc2ccc(F)c(C(=O)N3CCN(C(=O)C4(Nc5ccccc5)CCCC4)CC3)c2)n[nH]c(=O)c1C
CC50 (HeLa [1]): 130 nM
CC50 (HeLa [2]): 870 nM
IC50 [3]: 3.9 nM

CNC1(C(=O)N2CCN(C(=O)c3cc(Cc4n[nH]c(=O)c(C)c4C)ccc3F)CC2)CCCC1
CC50 (HeLa [1]): 81 nM
CC50 (HeLa [2]): > 5000 nM
IC50 [3]: 2.7 nM

Cc1c(Cc2ccc(F)c(C(=O)N3CCN(C(=O)C4(N5CCCC5)CCCC4)CC3)c2)n[nH]c(=O)c1C
CC50 (HeLa [1]): 89 nM
CC50 (HeLa [2]): 1500 nM
IC50 [3]: 2.7 nM

Cc1c(Cc2ccc(F)c(C(=O)N3CCN(C(=O)[C@H]4CCCN4)CC3)c2)n[nH]c(=O)c1C
CC50 (HeLa [1]): 220 nM
CC50 (HeLa [2]): > 10000 nM
IC50 [3]: 2.7 nM

Cc1c(Cc2ccc(F)c(C(=O)N3CCN(C(=O)C4(C)CCCCN4)CC3)c2)n[nH]c(=O)c1C (stereo not given)
CC50 (HeLa [1]): 2000 nM
CC50 (HeLa [2]): > 20000 nM
IC50 [3]: 12 nM

Cc1c(Cc2ccc(F)c(C(=O)N3CCC4(CCCN4C)CC3)c2)n[nH]c(=O)c1C
CC50 (HeLa [1]): 100 nM
CC50 (HeLa [2]): > 5000 nM
IC50 [3]: 4.5 nM

Cc1c(Cc2ccc(F)c(C(=O)N3CCC4(CCN4)CC3)c2)n[nH]c(=O)c1C
CC50 (HeLa [1]): > 5000 nM
CC50 (HeLa [2]): > 5000 nM
IC50 [3]: 4.6 nM

Cc1c(Cc2ccc(F)c(C(=O)N3CCN(C(=O)C(C)(C)N(C)C)CC3)c2)n[nH]c(=O)c1C
CC50 (HeLa [1]): 360 nM
CC50 (HeLa [2]): > 2500 nM
IC50 [3]: 1.8 nM

Cc1c(Cc2ccc(F)c(C(=O)N3CCN(C(=O)[C@]4(C)CCCN4)CC3)c2)n[nH]c(=O)c1C
CC50 (HeLa [1]): 780 nM
CC50 (HeLa [2]): > 40000 nM
IC50 [3]: 3.8 nM

CNC(C)(C)C(=O)N1CCN(C(=O)c2cc(Cc3n[nH]c(=O)c(C)c3C)ccc2F)CC1
microsomal CLint [4]: 10 µL/min/mg
microsomal CLint [5]: 7 µL/min/mg
CC50 (HeLa [1]): 280 nM
CC50 (HeLa [2]): > 5000 nM
clearance [9]: 64 mL/min/kg
IC50 [3]: 3.7 nM

Cc1c(Cc2ccc(F)c(C(=O)N3CCN(C(=O)C4(Cc5ccccc5)CCCN4)CC3)c2)n[nH]c(=O)c1C (stereo not given)
CC50 (HeLa [1]): 53 nM
CC50 (HeLa [2]): > 5000 nM
IC50 [3]: 3.3 nM

CCC1(C(=O)N2CCN(C(=O)c3cc(Cc4n[nH]c(=O)c(C)c4C)ccc3F)CC2)CCCN1 (stereo not given)
microsomal CLint [4]: 13 µL/min/mg
microsomal CLint [5]: 6 µL/min/mg
bioavailability [12]: < 3%
CC50 (HeLa [1]): 24 nM
CC50 (HeLa [2]): 16000 nM
IC50 [3]: 3.8 nM

Cc1c(Cc2ccc(F)c(C(=O)N3CCN(C(=O)[C@@]4(C)CCN4)CC3)c2)n[nH]c(=O)c1C
microsomal CLint [4]: 3 µL/min/mg
microsomal CLint [5]: < 1 µL/min/mg
bioavailability [12]: < 3%
CC50 (HeLa [1]): 78 nM
CC50 (HeLa [2]): > 40000 nM
dose excreted at 24 h [8]: 11%
IC50 [3]: 3.1 nM

Cc1c(Cc2ccc(F)c(C(=O)N3CCN(C(=O)C4(Cc5ccc(F)cc5)CCCN4)CC3)c2)n[nH]c(=O)c1C (stereo not given)
inhibition at 10 µM (CYP3A4): 73%
CC50 (HeLa [1]): 9.1 nM
CC50 (HeLa [2]): 2700 nM
IC50 [3]: 3.6 nM

Cc1c(Cc2ccc(F)c(C(=O)N3CCN(C(=O)C4(C)CCCO4)CC3)c2)n[nH]c(=O)c1C (stereo not given)
CC50 (HeLa [1]): 380 nM
CC50 (HeLa [2]): 11000 nM
IC50 [3]: 2.8 nM

Cc1c(Cc2ccc(F)c(C(=O)N3CCN(C(=O)C4(NCC5CC5)CCCCC4)CC3)c2)n[nH]c(=O)c1C
CC50 (HeLa [1]): 170 nM
CC50 (HeLa [2]): 1900 nM
IC50 [3]: 3.5 nM

Cc1c(Cc2ccc(F)c(C(=O)N3CCN(C(=O)[C@@H]4CCCN4)CC3)c2)n[nH]c(=O)c1C
CC50 (HeLa [1]): 3000 nM
CC50 (HeLa [2]): > 10000 nM
IC50 [3]: 3.1 nM

O=C(c1cc(Cc2c[nH]c(=O)c3cc(Cl)c(Cl)n23)ccc1F)N1CCC2(CCCN2)CC1
Ratio (HeLa [11]): >100
microsomal CLint [5]: 65 µL/min/mg
CC50 (HeLa [1]): 48 nM
inhibition at 10 µM (CYP2D6): 35%
CC50 (HeLa [2]): > 5000 nM
clearance [9]: 130 mL/min/kg
IC50 [3]: 2.5 nM
IC50 [13]: 12000 nM

Cc1c(Cc2ccc(F)c(C(=O)N3CCN(C(=O)C4(C)CCCN4)CC3)c2)n[nH]c(=O)c1C (stereo not given)
Ratio (HeLa [11]): 30
microsomal CLint [4]: < 1 µL/min/mg
microsomal CLint [5]: < 1 µL/min/mg
bioavailability [12]: < 3%
CC50 (HeLa [1]): 90 nM
dose excreted at 72 h [14]: 3%
dose excreted at 72 h [15]: 82%
CC50 (HeLa [2]): > 5000 nM
clearance [9]: 38 mL/min/kg
IC50 [3]: 2.8 nM

CNC(C)(C)C(=O)N1CCN(C(=O)c2cc(Cc3c[nH]c(=O)c4cc(Cl)c(Cl)n34)ccc2F)CC1
inhibition at 10 µM (CYP3A4): 25%
Ratio (HeLa [11]): >100
Activity [16]: 14%
microsomal CLint [5]: 122 µL/min/mg
CC50 (HeLa [1]): 53 nM
CC50 (HeLa [2]): > 5000 nM
clearance [9]: > 200 mL/min/kg
IC50 [3]: 2 nM
IC50 [13]: 11000 nM

Reference: ChEMBL document CHEMBL1158507, “Development of substituted 6-[4-fluoro-3-(piperazin-1-ylcarbonyl)benzyl]-4,5-dimethylpyridazin-3(2H)-ones as potent poly(ADP-ribose) polymerase-1 (PARP-1) inhibitors active in BRCA deficient cells” (Bioorg Med Chem Lett, 2010)
